One block for each compound: values may come before it.
Columns and labels:
[1] = Metabolic stability in human liver microsomess after 15 mins at 5 uM; assay type: ADME, Microsome; conditions: liver microsomes
Method in brief: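 Compound at 5 µM was incubated with human liver microsomes for 15 min at 37 °C. Stability is expressed as percent of compound metabolized.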

[2] = Inhibition of full length HCV NS3/4A protease; set-up: species or system Hepacivirus hominis
Method in brief: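 Full-length recombinant genotype 1 NS3 protease was run with a truncated NS4A cofactor in a biochemical assay. Inhibition constants (Ki) are reported.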

[3] = test system: Hepatitis C virus; assay: Inhibition of HCV replication in human HuH7-Rep cells containing subgenomic bicistronic clone; assay type: functional, organism-based, Hepacivirus hominis; conditions: Huh-7
Method in brief: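 Huh7 cells carried the subgenomic bicistronic replicon clone ET with a luciferase reporter. EC50 is the concentration that cut luciferase signal by 50% relative to untreated control.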

[4] = Plasma concentration in Sprague-Dawley rat at 2 mg/kg, iv after 2 hrs; assay type: ADME, organism-based; set-up: dose 2 mg/kg, route intravenous
Method in brief: (§1)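 Male SD rats (n = 2 per route) got a single dose: 2 mg/kg IV in 20% hydroxypropyl-β-cyclodextrin, or 10 mg/kg oral in 50% PEG400 with 2.5% vitamin E-TPGS. Plasma was sampled out to 8 h. Heart and liver levels were taken at 8 h. Oral half-life was fitted over 2–8 h. Bioavailability compares oral against IV exposure.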

[5] = Plasma concentration in Sprague-Dawley rat at 10 mg/kg, po after 1 hr; assay type: ADME, organism-based; set-up: dose 10 mg/kg, route oral; method in brief: as §1
[6] = test system: Rattus norvegicus; assay: Clearance in Sprague-Dawley rat at 2 mg/kg, iv; assay type: ADME, organism-based; set-up: dose 2 mg/kg, route intravenous; conditions: in vivo; method in brief: as §1
[7] = test system: Rattus norvegicus; assay: AUC (0 to infinity) in Sprague-Dawley rat at 2 mg/kg, iv; assay type: ADME, organism-based, Plasma; set-up: time infinity, dose 2 mg/kg, route intravenous; conditions: in vivo; method in brief: as §1
[8] = Plasma concentration in Sprague-Dawley rat at 10 mg/kg, po after 4 hrs; assay type: ADME, organism-based; set-up: dose 10 mg/kg, route oral; method in brief: as §1
[9] = test system: Huh-7; assay: Cytotoxicity against human HuH7 cells by CMV-luciferase assay; assay type: functional
Method in brief: (§2)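 Cytotoxicity was tested in MT4-LTR-Luc and Huh7-CMV-Luc reporter cell lines. Results are given as CC50.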

[10] = Cmax in Sprague-Dawley rat at 10 mg/kg, po; assay type: ADME, organism-based; set-up: dose 10 mg/kg, route oral; conditions: in vivo; method in brief: as §1
[11] = Volume of distribution in steady state in Sprague-Dawley rat at 2 mg/kg, iv; assay type: ADME, organism-based; set-up: dose 2 mg/kg, route intravenous; conditions: in vivo, read-out: Vdss; method in brief: as §1
[12] = Drug level in Sprague-Dawley rat heart at 2 mg/kg, iv after 8 hrs; assay type: ADME, organism-based; set-up: dose 2 mg/kg, route intravenous; conditions: read-out: Drug uptake; method in brief: as §1
[13] = Plasma concentration in Sprague-Dawley rat at 2 mg/kg, iv after 0.33 hrs; assay type: ADME, organism-based; set-up: dose 2 mg/kg, route intravenous; method in brief: as §1
[14] = Plasma concentration in Sprague-Dawley rat at 10 mg/kg, po after 0.5 hrs; assay type: ADME, organism-based; set-up: dose 10 mg/kg, route oral; method in brief: as §1
[15] = Drug level in Sprague-Dawley rat liver at 2 mg/kg, iv after 8 hrs; assay type: ADME, organism-based; set-up: dose 2 mg/kg, route intravenous; conditions: read-out: Drug uptake; method in brief: as §1
[16] = Plasma concentration in Sprague-Dawley rat at 2 mg/kg, iv after 8 hrs; assay type: ADME, organism-based; set-up: dose 2 mg/kg, route intravenous; method in brief: as §1
[17] = Plasma concentration in Sprague-Dawley rat at 2 mg/kg, iv after 4 hrs; assay type: ADME, organism-based; set-up: dose 2 mg/kg, route intravenous; method in brief: as §1
[18] = Plasma concentration in Sprague-Dawley rat at 2 mg/kg, iv after 0.12 hrs; assay type: ADME, organism-based; set-up: dose 2 mg/kg, route intravenous; method in brief: as §1
[19] = Permeability from apical to basolateral side of human Caco-2 cells; assay type: ADME, cell-based
[20] = Oral bioavailability in Sprague-Dawley rat at 10 mg/kg, po; assay type: ADME, organism-based; conditions: in vivo; method in brief: as §1
[21] = AUC (0 to 8 hrs) in Sprague-Dawley rat at 10 mg/kg, po; assay type: ADME, organism-based; set-up: time < 8 hr, dose 10 mg/kg, route oral; conditions: plasma; method in brief: as §1
[22] = AUC (0 to infinity) in Sprague-Dawley rat at 10 mg/kg, po; assay type: ADME, organism-based; set-up: time infinity, dose 10 mg/kg, route oral; conditions: plasma; method in brief: as §1
[23] = Drug level in Sprague-Dawley rat heart at 10 mg/kg, po after 8 hrs; assay type: ADME, organism-based; set-up: dose 10 mg/kg, route oral; method in brief: as §1
[24] = Half life (2 to 8 hrs) in Sprague-Dawley rat at 10 mg/kg, po; assay type: ADME, organism-based; set-up: dose 10 mg/kg, route oral; conditions: in vivo; method in brief: as §1
[25] = AUC (0 to 8 hrs) in Sprague-Dawley rat at 2 mg/kg, iv; assay type: ADME, organism-based; set-up: time < 8 hr, dose 2 mg/kg, route intravenous; conditions: plasma; method in brief: as §1
[26] = test system: MT4; assay: Cytotoxicity against human MT4 cells by LTR-luciferase assay; assay type: functional; method in brief: as §2
[27] = Tmax in Sprague-Dawley rat at 10 mg/kg, po; assay type: ADME, organism-based; set-up: dose 10 mg/kg, route oral; conditions: in vivo; method in brief: as §1
[28] = Drug level in Sprague-Dawley rat liver at 10 mg/kg, po after 8 hrs; assay type: ADME, organism-based; set-up: dose 10 mg/kg, route oral; conditions: read-out: Drug uptake; method in brief: as §1
[29] = Plasma concentration in Sprague-Dawley rat at 10 mg/kg, po after 2 hrs; assay type: ADME, organism-based; set-up: dose 10 mg/kg, route oral; method in brief: as §1
[30] = Half life (2 to 8 hrs) in Sprague-Dawley rat at 2 mg/kg, iv; assay type: ADME, organism-based; set-up: dose 2 mg/kg, route intravenous; conditions: in vivo
[31] = Plasma concentration in Sprague-Dawley rat at 2 mg/kg, iv after 1 hr; assay type: ADME, organism-based; set-up: dose 2 mg/kg, route intravenous; method in brief: as §1
[32] = Plasma concentration in Sprague-Dawley rat at 10 mg/kg, po after 8 hrs; assay type: ADME, organism-based; set-up: dose 10 mg/kg, route oral; method in brief: as §1

metabolized at 0.25 h, 5 µM [1]: 82.4%
Ki [2]: 0.4 nM
EC50 [3]: 23.9 nM
Structure (SMILES): COc1ccc2c(O[C@@H]3C[C@H]4C(=O)N[C@]5(C(=O)NS(=O)(=O)C6CC6)C[C@H]5/C=C\CCCCCC(=O)N4C3)cc(-c3nc(C(C)C)cs3)nc2c1

Ki [2]: 2.8 nM
EC50 [3]: 5.84 nM
Structure (SMILES): COc1ccc2c(O[C@@H]3C[C@H]4C(=O)N[C@]5(C(=O)NS(=O)(=O)C6CC6)C[C@H]5/C=C\CCCCCCC(=O)N4C3)cc(-c3nc(C(C)C)cs3)nc2c1C

metabolized at 0.25 h, 5 µM [1]: 98%
Ki [2]: 0.65 nM
EC50 [3]: 18 nM
Structure (SMILES): COc1ccc2c(O[C@@H]3C[C@H]4C(=O)N[C@]5(C(=O)NS(=O)(=O)C6CC6)C[C@H]5/C=C\CCCCCCC(=O)N4C3)cc(-c3nc(C(C)C)cs3)nc2c1

Ki [2]: 46 nM
EC50 [3]: 1980 nM
Structure (SMILES): COc1ccc2c(O[C@@H]3C[C@H]4C(=O)N[C@]5(C(=O)O)C[C@H]5/C=C\CCCCCCC(=O)N4C3)cc(-c3csc(NC(C)C)n3)nc2c1

metabolized at 0.25 h, 5 µM [1]: 98.4%
Ki [2]: 0.5 nM
EC50 [3]: 4.37 nM
Structure (SMILES): COc1ccc2c(O[C@@H]3C[C@H]4C(=O)N[C@]5(C(=O)NS(=O)(=O)C6CC6)C[C@H]5/C=C\CCCCCCC(=O)N4C3)cc(-c3nccs3)nc2c1C

metabolized at 0.25 h, 5 µM [1]: 50.2%
Ki [2]: 0.2 nM
EC50 [3]: 3.55 nM
Structure (SMILES): COc1ccc2c(O[C@@H]3C[C@H]4C(=O)N[C@]5(C(=O)NS(=O)(=O)C6CC6)C[C@H]5/C=C\CCCCCC(=O)N4C3)cc(-c3nc(C(C)C)cs3)nc2c1C

Ki [2]: 0.5 nM
EC50 [3]: 3.97 nM
Structure (SMILES): COc1ccc2c(O[C@@H]3C[C@H]4C(=O)N[C@]5(C(=O)NS(=O)(=O)C6CC6)C[C@H]5/C=C\CCCCCCC(=O)N4C3)cc(-c3cscn3)nc2c1

Ki [2]: 18 nM
EC50 [3]: 5040 nM
Structure (SMILES): COc1ccc2c(O[C@@H]3C[C@H]4C(=O)N[C@]5(C(=O)O)C[C@H]5/C=C\CCCCCCC(=O)N4C3)cc(-c3nc(C(C)C)cs3)nc2c1

metabolized at 0.25 h, 5 µM [1]: 100%
Ki [2]: 0.1 nM
EC50 [3]: 1.9 nM
Structure (SMILES): COc1ccc2c(O[C@@H]3C[C@H]4C(=O)N[C@]5(C(=O)NS(=O)(=O)C6CC6)C[C@H]5/C=C\CCCCCCC(=O)N4C3)cc(-c3nccs3)nc2c1Br

concentration at 2 h [4]: 290 ng/mL
concentration at 1 h [5]: 693 ng/mL
CL [6]: 65.7 mL/min/kg
metabolized at 0.25 h, 5 µM [1]: 42.6%
AUC [7]: 2154 ng·h/mL
concentration at 4 h [8]: 363 ng/mL
Cmax [10]: 715 ng/mL
Vd [11]: 2.75 L/kg
concentration at 8 h [12]: 15.1 ng/g
concentration at 0.33 h [13]: 708 ng/mL
concentration at 0.5 h [14]: 698 ng/mL
concentration at 8 h [15]: 3660 ng/g
concentration at 8 h [16]: 53 ng/mL
Ki [2]: 0.2 nM
concentration at 4 h [17]: 139 ng/mL
concentration at 0.12 h [18]: 1500 ng/mL
Papp A→B [19]: 11.1 ×10⁻⁶ cm/s
bioavailability [20]: 31%
AUC(0-t) at 8 h [21]: 3070 ng·h/mL
AUC(0-inf) [22]: 3610 ng·h/mL
concentration at 8 h [23]: 35.8 ng/g
half-life [24]: 2.73 h
AUC(0-t) at 8 h [25]: 1960 ng·h/mL
EC50 [3]: 3.76 nM
Tmax [27]: 0.75 h
concentration at 8 h [28]: 7660 ng/g
concentration at 2 h [29]: 632 ng/mL
half-life [30]: 2.49 h
concentration at 1 h [31]: 449 ng/mL
concentration at 8 h [32]: 133 ng/mL
Structure (SMILES): COc1ccc2c(O[C@@H]3C[C@H]4C(=O)N[C@]5(C(=O)NS(=O)(=O)C6(C)CC6)C[C@H]5/C=C\CCCCCC(=O)N4C3)cc(-c3nc(C(C)C)cs3)nc2c1Cl
CC50 [9]: > 20000 nM
CC50 [26]: > 20000 nM

metabolized at 0.25 h, 5 µM [1]: 28.8%
Ki [2]: 0.4 nM
EC50 [3]: 14.1 nM
Structure (SMILES): COc1ccc2c(O[C@@H]3C[C@H]4C(=O)N[C@]5(C(=O)NS(=O)(=O)C6(C)CC6)C[C@H]5/C=C\CCCCCC(=O)N4C3)cc(-c3nc(C(C)C)cs3)nc2c1C

metabolized at 0.25 h, 5 µM [1]: 100%
Ki [2]: 1 nM
EC50 [3]: 16.8 nM
Structure (SMILES): COc1ccc2c(O[C@@H]3C[C@H]4C(=O)N[C@]5(C(=O)NS(=O)(=O)C6CC6)C[C@H]5/C=C\CCCCCCC(=O)N4C3)cc(-c3nccs3)nc2c1

metabolized at 0.25 h, 5 µM [1]: 91.5%
Ki [2]: 0.9 nM
EC50 [3]: 20.4 nM
Structure (SMILES): COc1ccc2c(O[C@@H]3C[C@H]4C(=O)N[C@]5(C(=O)NS(=O)(=O)C6CC6)C[C@H]5/C=C\CCCCCCC(=O)N4C3)cc(-c3csc(NC(C)C)n3)nc2c1

Ki [2]: 0.4 nM
EC50 [3]: 11.7 nM
Structure (SMILES): COc1ccc2c(O[C@@H]3C[C@H]4C(=O)N[C@]5(C(=O)NS(=O)(=O)C6CC6)C[C@H]5/C=C\CCCCCC(=O)N4C3)cc(-c3nc(C(C)C)cs3)nc2c1Cl

metabolized at 0.25 h, 5 µM [1]: 28.5%
Ki [2]: 0.3 nM
EC50 [3]: 1.63 nM
Structure (SMILES): COc1ccc2c(O[C@@H]3C[C@H]4C(=O)N[C@]5(C(=O)O)C[C@H]5/C=C\CCCCC[C@H](NC(=O)OC5CCCC5)C(=O)N4C3)cc(-c3csc(NC(C)C)n3)nc2c1 [CILUPREVIR]

Reference: ChEMBL document CHEMBL1141682, “Discovery of novel potent and selective dipeptide hepatitis C virus NS3/4A serine protease inhibitors” (Bioorg Med Chem Lett, 2008)
